Measured values published in ChEMBL document CHEMBL2057098, “Novel 1,2,4-triazolo[1,5-a]pyridines and their fused ring systems attenuate oxidative stress and prolong lifespan of Caenorhabiditis elegans” (2012).
The source made the active and inactive calls. No cut-off for these calls is given here.

What was measured:
Caenorhabditis elegans [1] = assay: Antioxidant activity against parquat-induced oxidative stress in wild type Caenorhabditis elegans Bristol N2 assessed as increase in survival time at 500 nM to 1 uM; format: functional, organism-based
How it was run: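 Age-synchronised 7-day-old adult N2 worms were placed overnight on agar plates with 40 μM FUDR and paraquat, with or without compound (50 nM, 500 nM, 1 μM), at 20 °C. Viability was scored over 20 h, with 30 worms per trial in three independent experiments. Survival was plotted as Kaplan–Meier curves.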

Caenorhabditis elegans [2] = assay: Antioxidant activity against parquat-induced oxidative stress in wild type Caenorhabditis elegans Bristol N2 assessed as increase in survival time at 500 nM (reference value: 17.64 +/- 0.19 days); format: functional
Caenorhabditis elegans [3] = assay: Antioxidant activity against parquat-induced oxidative stress in wild type Caenorhabditis elegans Bristol N2 assessed as increase in survival time at 1 uM (reference value: 17.64 +/- 0.19 days); format: functional
Caenorhabditis elegans [4] = assay: Antioxidant activity against parquat-induced oxidative stress in wild type Caenorhabditis elegans Bristol N2 assessed as increase in survival time; format: functional, organism-based
How it was run: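 Seven-day-old synchronised N2 adults, 30 worms per trial at 20 °C. Worms were placed overnight on agar containing paraquat and 40 μM FUDR, with or without test compound. Viability was scored over a 20 h period. Three independent experiments.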

Caenorhabditis elegans [5] = assay: Antioxidant activity against heat-induced oxidative stress in wild type Caenorhabditis elegans Bristol N2 assessed as increase in survival time measured for 16 hrs at 37 degC relative to control; format: functional, organism-based
Caenorhabditis elegans [6] = assay: Antioxidant activity in wild type Caenorhabditis elegans Bristol N2 assessed as decrease in oxidative stress-induced carboxymethyllysine formation by ELISA; format: functional, organism-based
How it was run: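 Protein extracts came from N2 worms treated for 7 days with or without compound, with 40 μM FUDR; protein was quantified. CML was measured by competitive ELISA on streptavidin-coated plates using biotinylated glucose-glycated BSA and an HRP-labelled mouse monoclonal anti-CML antibody.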

Caenorhabditis elegans [7] = assay: Antioxidant activity against lipid peroxidation in wild type Caenorhabditis elegans Bristol N2 assessed as decrease of malondialdehyde level; format: functional, organism-based
How it was run: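 N2 worms were kept 7 days on plates with 40 μM FUDR, with or without compound. They were washed by sucrose flotation, homogenised in Tris-HCl pH 7.9 buffer with protease inhibitors, and centrifuged. The lysate was treated with 8.1% SDS for 10 min at room temperature, then boiled 60 min with 20% acetic acid and 0.6% thiobarbituric acid, with 0.01% BHT present. A butanol:pyridine (15:1) extract was read at 532 nm against a tetramethoxypropane standard. MDA was expressed as nmol/g protein.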

Caenorhabditis elegans [8] = assay: Antioxidant activity against parquat-induced oxidative stress in wild type Caenorhabditis elegans Bristol N2 assessed as increase in survival time at 50 nM (reference value: 17.64 +/- 0.19 days); format: functional
Caenorhabditis elegans [9] = assay: Antioxidant activity against heat-induced oxidative stress in wild type Caenorhabditis elegans Bristol N2 assessed as increase in survival time at 50 nM […] relative to control; format: functional
Caenorhabditis elegans [10] = assay: Antioxidant activity against heat-induced oxidative stress in wild type Caenorhabditis elegans Bristol N2 assessed as increase in survival time at 500 nM […] relative to control; format: functional
Caenorhabditis elegans [11] = assay: Antioxidant activity against heat-induced oxidative stress in wild type Caenorhabditis elegans Bristol N2 assessed as increase in survival time at 1 uM […] relative to control; format: functional

**Q.** Which results are given for `CCOC(=O)c1cc2c(=O)n3nc(SCC)n(-c4ccccc4)c3c(C#N)c2[nH]1`?
**A.** Activity (Caenorhabditis elegans [1]): inactive; Activity (Caenorhabditis elegans [2]): inactive

**Q.** Which results are given for `CCSc1nn2c(=O)c(/C=N/O)c(NCC(C)C)c(C#N)c2n1-c1ccccc1`?
**A.** Activity (Caenorhabditis elegans [1]): inactive; Activity (Caenorhabditis elegans [2]): inactive

**Q.** For `CCSc1nn2c(=O)c(C#N)c(N)c(C#N)c2n1-c1ccccc1`, which Time (Caenorhabditis elegans [3]) is on record?
**A.** 21 days

**Q.** And the Activity (Caenorhabditis elegans [4])?
**A.** Dose-dependent effect

**Q.** And the Activity (Caenorhabditis elegans [5])?
**A.** Dose-dependent effect

**Q.** What about the Activity (Caenorhabditis elegans [6]) of the same compound?
**A.** Dose-dependent effect

**Q.** And the Activity (Caenorhabditis elegans [7])?
**A.** Dose-dependent effect

**Q.** And the Time (Caenorhabditis elegans [2])?
**A.** 19.76 days

**Q.** And the Time (Caenorhabditis elegans [8])?
**A.** 18 days

**Q.** What about the “fold change (FC)” value (Caenorhabditis elegans [9]) of the same compound?
**A.** 1.8

**Q.** What about the “fold change (FC)” value (Caenorhabditis elegans [10]) of the same compound?
**A.** 2

**Q.** What about the “fold change (FC)” value (Caenorhabditis elegans [11]) of the same compound?
**A.** 2.5

**Q.** For `CCSc1nn2c(=O)c(/C=N/O)c(Cl)c(C#N)c2n1-c1ccccc1`, which Activity (Caenorhabditis elegans [1]) is on record?
**A.** inactive

**Q.** What about the Activity (Caenorhabditis elegans [2]) of the same compound?
**A.** inactive
